Most compounds without a hit are left out; they make up all but 1.7% or so of the library.
DNMT1 block = DNMT1 (human) enzyme inhibition; DNMT1 molecular beacon, Hinp1I cleavage, fluorescence; hit rate 0.83% among 360,000; AID 588458; inhibition (reported as % activation of signal), % at 10 µM; in the data active means inhibition above about 50%
Scp-1 inhibitor = Scp-1 (human) phosphatase inhibition; inhibition, % at 20 µM; Recombinant Scp1, phosphopeptide, malachite green phosphate absorbance; hit rate 0.88% among 340,000;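 active means inhibition above about 50% at 20 µM, limit read from the data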
Target sequence (Q9GZU7 76-261 limits assumed): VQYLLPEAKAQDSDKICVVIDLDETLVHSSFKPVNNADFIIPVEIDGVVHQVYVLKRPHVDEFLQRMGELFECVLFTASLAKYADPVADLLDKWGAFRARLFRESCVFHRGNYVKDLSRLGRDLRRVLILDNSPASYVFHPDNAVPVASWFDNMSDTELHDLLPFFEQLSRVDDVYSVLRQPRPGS
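Test system: SCP-1 phosphatase catalytic domain, residues 76-261; measured by: colorimetric phosphate reagent with accelerator and stabiliser, absorbance at 630 nm; timing: enzyme reaction 45 min at room temperature, colour 5 min, stabilisation 30 min; also added: Phosphorylated 17-residue peptide substrate; compound dosing: one concentration, 20 µM, with 1.0% DMSO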
SUMO1 PPI mod = modulators of human SUMO1-mediated protein-protein interactions; SUMO1 binding to a labelled peptide, TR-FRET, 1 h; AID 602429; hit rate 0.33% among 360,000; P63165; inhibition, % at 20 µM; in the data active means inhibition above about 37%
Target sequence (P63165 whole entry, looked up): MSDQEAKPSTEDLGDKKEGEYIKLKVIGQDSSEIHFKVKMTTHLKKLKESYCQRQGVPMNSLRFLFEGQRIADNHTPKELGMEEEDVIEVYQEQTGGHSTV
LMPTP inh = LMPTP (human) inhibition | P24666 | hit rate 0.22% among 360,000 | inhibition, % at 20 µM | recombinant LMPTP-A, OMFP fluorogenic substrate, fluorescence intensity;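 active means compounds that cut the enzyme signal by at least half of the control window in the single-dose screen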
Target sequence (P24666 whole entry, looked up): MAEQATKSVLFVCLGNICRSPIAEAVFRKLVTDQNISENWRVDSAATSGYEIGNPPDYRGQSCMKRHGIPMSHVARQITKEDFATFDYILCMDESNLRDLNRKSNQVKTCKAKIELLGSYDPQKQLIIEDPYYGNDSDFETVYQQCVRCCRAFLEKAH
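Buffer or medium: Bis-Tris pH 6.0, DTT, detergent; Assay system: LMPTP-A enzyme; Quantity: 0.625 nM enzyme; Detection: endpoint fluorescence intensity; Times: 50 min dark incubation at room temperature; Controls: substrate-only low control, DMSO enzyme-plus-substrate high control; Doses: single 20 µM dose; Read-out: percent inhibition versus substrate-only and uninhibited controls; Reagent: 400 µM OMFP.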
STEP block = blocks human striatal-enriched tyrosine phosphatase; P54829; recombinant STEP, OMFP fluorogenic substrate, fluorescence; inhibition, % at 20 µM; hit rate 0.25% among 360,000; AID 588621;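 active means inhibition at 20 µM, scaled per plate between control wells, above about 37%, limit read from the data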
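Measure: Control-normalized % inhibition with plate pattern correction | Test system: STEP phosphatase, cell-free reaction | Medium: pH 6.0 Bis-Tris with DTT and Tween 20 | Technique: Fluorescence, 480/540 nm | Times: Reaction 20 min, ambient temperature | Doses: Single compound dose of 20 µM, 1% DMSO final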
DNMT1 inh conf = confirmation of human DNMT1 inhibitors; shares compounds with DNMT1 block; DNMT1 molecular beacon HinP1I cleavage, fluorescence; inhibition, % at 10 µM; hit rate 8% among 2,300;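 active means average inhibition of at least 30% in the single-concentration confirmation test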
Beacon interf = shows spectral interference in the DNMT1 beacon assay | shares compounds with DNMT1 block | DNMT1 molecular beacon spectral interference counterscreen, fluorescence 485/520 | activation (fluorescence interference), % at 10 µM | hit rate 1% among 2,300 | AID 602387;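 active means activation of at least 30% at 10 µM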;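 further: DNMT1 catalytic domain with a HinP1I cleavage step and a FAM/dabcyl DNA beacon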
Numbers stand for hits; i = inactive; nt = not tested or not shown; ! = not active in a repeat.

SMILES	DNMT1 block	Scp-1 inhibitor	SUMO1 PPI mod	LMPTP inh	STEP block	DNMT1 inh conf	Beacon interf
CCOc1cccc(C(=O)Nc2cccc(-c3nnc(-c4ccccc4)o3)c2)c1	i	i	i	i	i	nt	nt
NC(=O)CC(NC(=O)Cc1ccc(Br)cc1)c1ccc(NCCc2ccc(F)cc2)c([N+](=O)[O-])c1 (centres undefined)	53.1	i	i	i	i	i	i
COCCCC1CCN(C(=O)C2CCC(=O)N(Cc3ccccc3F)C2)CC1 (centres undefined)	i	i	i	i	i	nt	nt
Cc1ccc(-n2nnnc2-c2cccs2)cc1[N+](=O)[O-]	i	i	i	i	i	nt	nt
CCCn1cnc2c(=O)oc3ccccc3c21	i	i	i	i	i	nt	nt
CC(NC(=O)C1CCN(C(=O)c2cccs2)CC1)c1ccc(S(N)(=O)=O)cc1 (centres undefined)	i	i	i	i	i	nt	nt
COc1ccc(CN(C)C(=O)Cn2ccc(N)nc2=O)cc1OC	88.8	i	i	i	i	i	i
Cc1cccn2c(=O)c3cc(C(=O)NCCC4=CCCCC4)n(C)c3nc12	59	i	i	i	i	i	i
Cc1ccccc1C1NC(=O)c2ccccc2O1 (centres undefined)	75	i	i	i	i	i	i
c1ccc(Cn2ccnc2C2OCCO2)cc1	i	nt	i	i	i	nt	nt
S=c1[nH]nc(-c2cc(-c3ccccc3)n[nH]2)n1/N=C/c1ccc(Cl)c(Cl)c1	83	i	98	i	i	i	i
Cc1cccc(NC(=O)c2cc(-c3ccco3)nc3ccccc23)n1	i	i	i	i	i	nt	nt
COc1cc(OC)cc(C(=O)OCC(=O)Nc2nnc(-c3ccccc3)o2)c1	i	i	i	i	i	nt	nt
COc1ccc(/C=C(\NC(=O)c2ccccc2)C(=O)N2CCC(C)CC2)cc1	i	i	i	i	i	nt	nt
COc1ccc(S(=O)(=O)NCc2cccnc2)cc1OC	56	i	i	i	i	i	i
O=c1[nH]c(C(Cl)Cl)nc2sc3c(c12)CCN(Cc1ccccc1)C3	86.6	i	i	77.0	i	i	i
Cc1sc2ncnc(NCC(O)c3ccc([N+](=O)[O-])cc3)c2c1C (centres undefined)	i	i	i	i	i	nt	nt
O=[N+]([O-])c1ccc(N/N=C/c2ccc(O)c(O)c2O)c(S(=O)(=O)N2CCOCC2)c1	62	i	i	67	i	i	i
COc1cc(OC)cc(C(=O)NC(C(=O)OCn2nnc3ccccc3c2=O)C(C)C)c1 (centres undefined)	87.5	i	i	i	i	i	i
COc1ccc(Nc2ccc(Nc3ccc(OC)cc3)nn2)cc1	i	i	i	i	i	nt	nt
O=c1c2ccccc2sc2nc(C3CCCCC3)n(Cc3ccco3)c(=O)c12	i	i	i	i	i	nt	nt
COc1ccc(NC(=O)/C(C#N)=C/c2ccc(-c3ccccc3C(=O)O)o2)cc1	i	i	i	i	i	nt	nt
O=C(N/N=C/c1ccc(-c2cccc([N+](=O)[O-])c2)o1)c1cccs1	i	i	i	i	i	nt	nt
Cc1ccc(-c2cc(C(F)F)n3ncc(C(=O)NCc4ccco4)c3n2)cc1	76	i	i	i	i	i	i
O=C(Nc1ccc(N2CCCCC2)cc1)c1ccc(F)cc1F	i	i	i	i	i	nt	nt
CCN(C(=O)Cn1c(=O)n(-c2cc(OC)c(OC)c(OC)c2)c(=O)c2ccccc21)c1cccc(C)c1	130	i	i	i	i	i	i
CCC12CN3CC(CC)(CN(C1)C3c1ccc([N+](=O)[O-])o1)C2=O (centres undefined)	i	i	i	i	i	nt	nt
CCOC(=O)c1sc(NC(=O)/C=C/c2c(F)cccc2Cl)nc1C	60	i	i	i	i	i	i
C=C(C)C(=O)Nc1ccc(OC(F)(F)C(F)F)c(NC(=O)C(=C)C)c1	56	i	i	i	i	i	i
Clc1ccc(OCc2nn3c(-c4ccccc4)nnc3s2)c(Cl)c1	58.6	i	i	i	i	i	i

Screening results from PubChem.
